Data: ChEMBL document CHEMBL1157514, “3-Alkenyl-2-azetidinones as fatty acid amide hydrolase inhibitors” (Bioorg Med Chem Lett, 2008)
Calls of active or inactive are those of the source. The rule behind the calls is not given here.

Key:
[1] = target: T1, Fatty-acid amide hydrolase 1 (Homo sapiens) (UniProt O00519); assay: Inhibition of human FAAH expressed in Escherichia coli at 1 mM
T1 sequence (whole entry): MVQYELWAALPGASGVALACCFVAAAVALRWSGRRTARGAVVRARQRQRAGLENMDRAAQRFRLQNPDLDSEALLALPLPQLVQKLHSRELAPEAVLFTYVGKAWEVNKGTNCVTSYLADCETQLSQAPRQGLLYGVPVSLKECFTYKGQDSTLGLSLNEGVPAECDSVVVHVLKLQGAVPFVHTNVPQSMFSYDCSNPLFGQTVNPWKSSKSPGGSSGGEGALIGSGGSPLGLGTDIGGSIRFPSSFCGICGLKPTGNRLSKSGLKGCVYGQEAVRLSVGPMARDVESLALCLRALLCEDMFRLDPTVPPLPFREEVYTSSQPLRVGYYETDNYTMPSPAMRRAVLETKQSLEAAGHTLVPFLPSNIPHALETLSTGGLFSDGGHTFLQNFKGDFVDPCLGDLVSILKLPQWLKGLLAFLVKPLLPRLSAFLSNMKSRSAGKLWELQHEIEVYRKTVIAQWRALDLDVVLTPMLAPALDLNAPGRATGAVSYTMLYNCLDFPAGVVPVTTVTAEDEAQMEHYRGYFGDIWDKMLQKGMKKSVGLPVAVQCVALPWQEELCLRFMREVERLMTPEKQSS
In short: (§1)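 Human FAAH expressed in E. coli, in Tris-HCl pH 7.4, was added on ice to compound or DMSO. [3H]-AEA was added (50,000 dpm; 2 µM final) in Tris-HCl with 0.1% BSA, then incubated 10 min at 37 °C. The reaction was stopped on ice with cold MeOH–CHCl3 (1:1) and centrifuged. [3H]-ethanolamine in the aqueous phase was counted by liquid scintillation, with no-enzyme blanks subtracted.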

[2] = target: T2, Fatty-acid amide hydrolase 1 (Homo sapiens, UniProt O00519); assay: Inhibition of human FAAH expressed in Escherichia coli; in short: as §1
T2 sequence (O00519 whole entry): T1 sequence (whole entry)

[3] = target: T3, Monoglyceride lipase (Homo sapiens) (UniProt Q99685); assay: Inhibition of human MGL expressed in Escherichia coli at 1 mM
T3 sequence (whole entry): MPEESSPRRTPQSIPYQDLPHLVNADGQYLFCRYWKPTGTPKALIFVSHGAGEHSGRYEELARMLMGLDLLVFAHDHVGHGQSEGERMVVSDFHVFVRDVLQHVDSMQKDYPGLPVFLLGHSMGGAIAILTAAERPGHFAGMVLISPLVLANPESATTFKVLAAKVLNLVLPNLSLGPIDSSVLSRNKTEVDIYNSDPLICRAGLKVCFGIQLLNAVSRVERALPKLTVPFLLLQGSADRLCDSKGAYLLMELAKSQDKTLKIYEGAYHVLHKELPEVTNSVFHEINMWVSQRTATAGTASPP
In short: (§2)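 Human MGL expressed in E. coli was run in Tris-HCl pH 8 with [3H]-oleoylglycerol (50,000 dpm; 10 µM final) as substrate. Otherwise the radiometric hydrolysis protocol was similar: compound or DMSO, chloroform–methanol quench, scintillation counting of the aqueous phase, and subtraction of buffer-only blanks.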

[4] = target: T4, Pancreatic elastase (Sus scrofa) (UniProt P08419+P00772); assay: Inhibition of pig pancreatic elastase at 100 uM; type: protein assay
[5] = Inhibition of penicillin-binding protein R39 assessed as residual activity
In short: (§3)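 Compound (100 µM) was incubated with PBP (0.8–2.5 µM) for 16 h at 30 °C in 50 mM sodium phosphate pH 7 with 5% DMF; PBP2a and PBP5 also had 0.5 M NaCl. Free PBP was then labelled with 25 µM fluorescein-ampicillin for 45 min and the reaction stopped with SDS-PAGE loading buffer. Gel fluorescence was quantified, background subtracted, and residual activity given as % of initial (triplicate).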

[6] = Inhibition of penicillin-binding protein 2a assessed as residual activity at 100 uM after 16 hrs by SDS-PAGE; in short: as §3
[7] = Inhibition of penicillin-binding protein 2x assessed as residual activity; in short: as §3
[8] = Inhibition of penicillin-binding protein 5 assessed as residual activity at 100 uM after 16 hrs by SDS-PAGE; in short: as §3
[9] = target: T5, Monoglyceride lipase (Homo sapiens, UniProt Q99685); assay: Inhibition of human MGL expressed in Escherichia coli; in short: as §2
T5 sequence (Q99685 whole entry): T3 sequence (whole entry)

[10] = species on record: Homo sapiens; assay: Selectivity ratio of IC50 for human FAAH over IC50 for human MGL
[11] = target: T4, Pancreatic elastase (Sus scrofa); assay: Inhibition of pig pancreatic elastase at 10 mM; type: protein assay
[12] = target: T4, Pancreatic elastase (Sus scrofa); assay: Inhibition of pig pancreatic elastase at 5 mM; type: protein assay
[13] = target: T4, Pancreatic elastase (Sus scrofa); assay: Inhibition of pig pancreatic elastase at 2.5 mM; type: protein assay
[14] = target: T4, Pancreatic elastase (Sus scrofa); assay: Inhibition of pig pancreatic elastase at 0.1 mM; type: protein assay

Compound | inhibition [1] [%] | IC50 [2] [µM] | inhibition [3] [%] | further results
C=CCC1CNC1=O (racemic) | 56.6 |  | 15.6 | 
C=CCCC1CNC1=O (racemic) | 48 |  | 8.1 | 
C=CCCC(=O)N1CC(CC=C)C1=O (racemic) | 96.5 | 61.8 | 46.4 | Activity [4]: Active; Activity [5]: 73%; Activity [6]: 87%; Activity [7]: 108%; Activity [8]: 104%
C=CCCCC1CN([Si](C)(C)C(C)(C)C)C1=O (racemic) | 76.9 |  | 54.9 | 
C=CCCCC1CN(C(=O)CCC=C)C1=O (racemic) | 101 | 4.5 | 62.1 | IC50 [9]: 657 µM; Ratio IC50 [10]: 146; Activity [11]: inactive; Activity [12]: inactive; Activity [13]: inactive; Activity [14]: inactive

Continued, in another order:

inhibition [1] [%] | IC50 [2] [µM] | inhibition [3] [%] | Compound | further results
80.5 | 259 | 36.3 | C=CCCCC1(CCCC=C)CNC1=O | 
49.5 |  | 69.9 | C=CCCC1CN([Si](C)(C)C(C)(C)C)C1=O (racemic) | 
80.9 |  | 54.9 | C=CCCCC1CNC1=O (racemic) | 
25.2 |  | 10.3 | C=CCCCC1(CCCC=C)CN([Si](C)(C)C(C)(C)C)C1=O | 
43.6 |  | 77.5 | C=CCC1CN([Si](C)(C)C(C)(C)C)C1=O (racemic) | 
103 | 21.9 | 58.1 | C=CCCC(=O)N1CC(CCC=C)C1=O (racemic) | IC50 [9]: 817 µM; Ratio IC50 [10]: 37; Activity [11]: inactive; Activity [12]: inactive; Activity [13]: inactive; Activity [14]: inactive
